LMPTP inh = LMPTP phosphatase inhibitors, primary screen, biochemical, fluorescence intensity, uHTS | Low molecular weight phosphotyrosine protein phosphatase (Homo sapiens), P24666 | recombinant LMPTP-A, OMFP fluorogenic substrate | inhibition, % at 20 µM | 360,000 tested, 0.22% active | AID 651560, 2012;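 active = compounds that cut the enzyme signal by at least half of the control window in the single-dose screen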;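 also: plate controls were DMSO wells with enzyme plus substrate for no effect and substrate without enzyme for full effect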
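Test system: LMPTP-A phosphatase enzyme; input: 0.625 nM LMPTP-A final; reagent: OMFP substrate, 400 µM final; compound dosing: 20 µM single dose, 3% DMSO; incubation: 50 min dark incubation at room temperature; measured by: endpoint fluorescence intensity from OMFP dephosphorylation; measure: % inhibition relative to no-enzyme and uninhibited control wells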
STEP inh = STEP phosphatase inhibitors, primary screen, biochemical, fluorescence intensity, uHTS. 360,000 tested, 0.25% active. recombinant STEP, OMFP fluorogenic substrate. Tyrosine-protein phosphatase non-receptor type 5 (Homo sapiens), P54829. inhibition, % at 20 µM;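 active = inhibition at 20 µM, scaled per plate between control wells, above about 37%, limit read from the data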;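 also: 0% = DMSO with enzyme and substrate and 100% = substrate only without enzyme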
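material = STEP tyrosine phosphatase | reagent = fluorogenic phosphatase substrate OMFP at 25 µM final | doses = single compound dose of 20 µM, 1% DMSO final | schedule = 20 min reaction, room temperature, in the dark | measured by = fluorescence, 480/540 nm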
SUMO1-SIM PPI = modulators of SUMO1 protein-protein interactions, primary screen, biochemical, uHTS; AID 602429, 2012; SUMO1 binding to a labelled peptide, TR-FRET, 1 h; inhibition, % at 20 µM; 360,000 tested, 0.33% active; in the data active = inhibition above about 37%
FAS TE block = FAS thioesterase domain inhibitors, primary screen, biochemical, fluorescence intensity, uHTS. Fatty acid synthase (Homo sapiens), P49327. recombinant FAS-TE, OMFH fluorogenic substrate, fluorescence endpoint. inhibition, % at 15 µM. 360,000 tested, 0.67% active. AID 602261, 2012;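 active = compounds whose normalised, plate-corrected inhibition of enzyme fluorescence in the single-dose primary screen is 50% or more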;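 also: 0% = DMSO with enzyme and 100% = substrate without enzyme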
Target sequence (P49327 whole entry, looked up, the tested form may be a part): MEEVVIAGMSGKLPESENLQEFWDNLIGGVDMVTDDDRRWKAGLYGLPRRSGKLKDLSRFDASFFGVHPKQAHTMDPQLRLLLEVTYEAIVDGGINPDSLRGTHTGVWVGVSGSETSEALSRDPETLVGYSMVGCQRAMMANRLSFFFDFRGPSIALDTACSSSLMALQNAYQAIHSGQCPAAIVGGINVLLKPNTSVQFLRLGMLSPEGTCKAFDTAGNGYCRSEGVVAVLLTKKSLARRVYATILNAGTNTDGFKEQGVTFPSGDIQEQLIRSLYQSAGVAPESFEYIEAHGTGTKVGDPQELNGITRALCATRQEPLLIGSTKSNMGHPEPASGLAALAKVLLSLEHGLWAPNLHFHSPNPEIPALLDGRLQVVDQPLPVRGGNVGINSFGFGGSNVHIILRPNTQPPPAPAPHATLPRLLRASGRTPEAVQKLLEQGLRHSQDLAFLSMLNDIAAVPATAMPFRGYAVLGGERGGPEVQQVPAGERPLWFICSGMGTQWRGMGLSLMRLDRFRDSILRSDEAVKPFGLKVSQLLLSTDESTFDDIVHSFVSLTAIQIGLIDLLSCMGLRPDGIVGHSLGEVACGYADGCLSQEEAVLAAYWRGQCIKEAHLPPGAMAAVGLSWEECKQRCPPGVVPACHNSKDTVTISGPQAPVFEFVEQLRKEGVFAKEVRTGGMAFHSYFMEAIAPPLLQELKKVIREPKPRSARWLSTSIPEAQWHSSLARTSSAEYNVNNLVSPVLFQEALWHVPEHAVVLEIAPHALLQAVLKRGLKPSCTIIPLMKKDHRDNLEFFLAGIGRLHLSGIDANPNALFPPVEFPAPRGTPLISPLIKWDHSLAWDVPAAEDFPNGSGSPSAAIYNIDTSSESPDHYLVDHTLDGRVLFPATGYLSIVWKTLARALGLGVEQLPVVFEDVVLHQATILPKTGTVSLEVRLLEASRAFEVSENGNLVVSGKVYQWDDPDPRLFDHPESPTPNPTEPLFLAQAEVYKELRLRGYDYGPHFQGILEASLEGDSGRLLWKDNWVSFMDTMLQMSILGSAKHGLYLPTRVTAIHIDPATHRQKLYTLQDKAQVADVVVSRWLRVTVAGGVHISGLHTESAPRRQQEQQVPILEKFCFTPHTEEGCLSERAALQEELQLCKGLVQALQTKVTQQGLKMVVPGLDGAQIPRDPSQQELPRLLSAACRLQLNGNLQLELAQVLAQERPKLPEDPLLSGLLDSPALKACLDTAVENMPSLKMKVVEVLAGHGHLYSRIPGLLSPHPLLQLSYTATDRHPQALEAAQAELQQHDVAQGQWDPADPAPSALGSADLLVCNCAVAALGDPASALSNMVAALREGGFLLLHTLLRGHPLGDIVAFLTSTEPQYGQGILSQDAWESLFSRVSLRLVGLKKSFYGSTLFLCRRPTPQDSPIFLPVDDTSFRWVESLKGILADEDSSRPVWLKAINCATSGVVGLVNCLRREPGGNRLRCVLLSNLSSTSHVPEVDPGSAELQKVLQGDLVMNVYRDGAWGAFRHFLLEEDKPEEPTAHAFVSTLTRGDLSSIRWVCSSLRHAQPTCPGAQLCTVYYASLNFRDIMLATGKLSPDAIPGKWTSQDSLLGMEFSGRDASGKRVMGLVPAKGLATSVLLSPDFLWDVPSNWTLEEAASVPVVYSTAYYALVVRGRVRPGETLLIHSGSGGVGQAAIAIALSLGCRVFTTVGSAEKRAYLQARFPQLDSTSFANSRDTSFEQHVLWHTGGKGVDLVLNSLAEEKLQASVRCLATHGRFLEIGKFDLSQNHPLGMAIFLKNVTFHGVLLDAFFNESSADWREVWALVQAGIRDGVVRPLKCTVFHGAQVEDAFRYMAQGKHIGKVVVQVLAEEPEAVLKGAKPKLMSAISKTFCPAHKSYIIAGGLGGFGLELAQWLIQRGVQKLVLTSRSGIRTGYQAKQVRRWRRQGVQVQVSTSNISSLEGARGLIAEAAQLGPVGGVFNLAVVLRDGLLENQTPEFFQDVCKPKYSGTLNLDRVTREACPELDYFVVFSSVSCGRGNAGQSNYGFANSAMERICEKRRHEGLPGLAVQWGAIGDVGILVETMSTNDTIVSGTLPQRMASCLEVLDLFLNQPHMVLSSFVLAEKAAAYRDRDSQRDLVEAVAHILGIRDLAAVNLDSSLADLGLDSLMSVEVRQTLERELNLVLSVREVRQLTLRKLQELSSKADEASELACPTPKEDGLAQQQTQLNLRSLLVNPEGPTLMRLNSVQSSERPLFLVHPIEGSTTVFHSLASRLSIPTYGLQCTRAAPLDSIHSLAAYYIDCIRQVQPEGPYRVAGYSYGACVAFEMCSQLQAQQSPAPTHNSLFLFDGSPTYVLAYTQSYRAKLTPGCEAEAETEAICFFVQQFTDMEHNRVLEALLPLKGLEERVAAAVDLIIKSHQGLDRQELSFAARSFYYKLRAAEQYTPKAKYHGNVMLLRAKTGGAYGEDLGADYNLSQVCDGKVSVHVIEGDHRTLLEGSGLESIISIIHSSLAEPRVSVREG
Scp1 inh = Scp-1 phosphatase inhibitors, primary screen, biochemical, colorimetric, uHTS. Carboxy-terminal domain RNA polymerase II polypeptide A small phosphatase 1 (Homo …. Recombinant Scp1, phosphopeptide, malachite green phosphate absorbance. inhibition, % at 20 µM. 340,000 tested, 0.88% active;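 active = inhibition above about 50% at 20 µM, limit read from the data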;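 also: plate controls were DMSO wells with enzyme for no effect and wells lacking enzyme for full effect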
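Test system: SCP-1 phosphatase catalytic domain, residues 76-261 | Compound dosing: One concentration, 20 µM, with 1.0% DMSO | Schedule: 45 min room-temperature reaction, 5 min colour, 30 min stabiliser | Detection: Absorbance at 630 nm | Read-out basis: % inhibition of SCP-1 phosphate liberation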
Scp-1 conf = Scp-1 phosphatase inhibitors, retest, confirmation, biochemical, colorimetric, single concentration | 2,500 tested, 61% active | inhibition, % at 20 µM | recombinant SCP-1 catalytic domain, phosphate release, malachite green absorbance | shares compounds with Scp1 inh;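 also: plate controls were DMSO with enzyme for no effect and buffer wells lacking enzyme for full effect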
Scp-1 MG ctr = colorimetric readout interference by compounds, confirmation, artefact control for Scp-1 inhibitor project, biochemical, single concentration. shares compounds with Scp1 inh. Colorimetric interference counterscreen, malachite green absorbance 630 nm. 2,500 tested, under 10 active. apparent inhibition (interference), % at 20 µM;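 also: compounds added after enzyme reaction finished so only phosphate colour detection is probed; plate controls were DMSO wells with completed Scp-1 reaction for no effect and substrate wells lacking enzyme for full effect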
Scp-1 Tm shift = Scp-1 binding by thermal shift, confirmation, orthogonal assay for Scp-1 inhibitor project, biophysical, differential scanning fluorimetry. shares compounds with Scp1 inh. Recombinant SCP1, Sypro Orange thermal shift Tm. 1,500 tested, 25% active. thermal shift relative to vanadate control, % at 40 µM;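 active = substances whose mean melting-temperature shift, as a percentage of the reference inhibitor's shift, reaches about 5.3%, limit read from the data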;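 also: 0% = Tm of DMSO wells and 100% = Tm with sodium orthovanadate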
Numbers without * were called inactive; . = not tested or not shown. An excerpt weighted towards active compounds, which were near 1.9% of everything screened.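 The calls were made as follows, unless noted: active = inhibition of at least 30% at 20 µM; inactive = the rest.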

SMILES	LMPTP inh	STEP inh	SUMO1-SIM PPI	FAS TE block	Scp1 inh	Scp-1 conf	Scp-1 MG ctr	Scp-1 Tm shift
COc1ccccc1NC(C)=[N+](C)CCNS(=O)(=O)c1ccc(Cl)cc1	-1	0	3	-3	96*	81*	-15	-9
CC1(C(=O)Nc2ccc(F)cc2F)CCN1C(=O)CCC1CCCC1 (configuration not stated)	0	-2	2	11	.	.	.	.
CC(=O)c1ccc(NC(=O)CSc2ccc(-c3ccc(-n4cccn4)cc3)nn2)cc1	4	4	6	-18	-5	.	.	.
CC(C)COC(=O)N1CCN(S(=O)(=O)c2ccc3c(c2)CCC3)CC1	1	4	0	17	-6	.	.	.
Fc1cc(F)c(NC(=S)N2CCOCC2)c(F)c1	-3	-1	-5	-3	95*	-6	-13	.
CSc1ccccc1NC(=O)c1noc2c1CCC2	9	5	6	1	63*	67*	-13	3
OC[C@@H]1CN(Cc2ccco2)C[C@H](n2cnc3c(Nc4ccccc4)ncnc32)O1	-2	23	0	-4	.	.	.	.
O=C(COc1ccccc1/C=C1\SC(=S)NC1=O)Nc1ccc(F)cc1	-1	2	23	16	-2	.	.	.
O=C(COC(=O)c1ccc(Cl)c(S(=O)(=O)N2CCCCC2)c1)NCc1ccco1	1	-3	8	2	71*	45*	-22	-10
CSCCC(C(=O)NCc1ccccc1)n1c(-c2ccc3c(c2)CCO3)nc2ccccc21 (configuration not stated)	0	.	-4	.	.	.	.	.
CCNc1nc(NCC)n2c(SCC(=O)Nc3cccc(Cl)c3)nnc2n1	0	2	13	4	54*	50*	-14	-12
O=C(c1ccco1)N1N=C(c2ccccc2O)CC1c1cccs1 (configuration not stated)	2	-1	-2	10	.	.	.	.
CCCCCC(=O)Nc1cccc(C2=NOC3(C2)C[C@H](C(N)=O)N(C(=O)CCCCC)C3)c1 (some centres not stated)	1	0	6	-3	0	.	.	.
CC1OC2CC(=O)OC2C2=C1C(=O)c1c(O)cccc1C2=O (configuration not stated)	18	9	3	11	.	.	.	.
Cc1ccc(N2NC(=O)/C(=C/c3ccc(-c4ccc(Cl)c(C(=O)O)c4)o3)C2=O)cc1C	2	8	-3	-7	22	.	.	.
CC1(Cc2ccccc2Cl)C(=O)Nc2c(Cl)ccc(Cl)c21 (configuration not stated)	3	1	5	19	.	.	.	.
O=S1(=O)N=C(N2CCc3ccccc3C2)c2ccccc21	0	0	4	-1	76*	-16	-17	.
O=C(CSc1nc(-c2ccccc2)nc2ccc(F)cc12)Nc1ccc(C(=O)O)cc1	62*	11	-7	-3	61*	53*	-19	-1
FC(F)(F)c1nc(-c2ccncc2)ncc1-c1nnnn1-c1ccccc1	0	4	-10	10	78*	-16	-12	.
CCOc1cc(/C=N/N=C2/NC(=O)C(CC(=O)O)S2)ccc1OCc1ccc(Cl)cc1 (configuration not stated)	1	6	0	-5	75*	69*	-11	-14
CCCCCCCCN1C(=O)[C@H](CC(=O)N2CCN(C(=O)C3CC3)CC2)C[C@@]2(C(=O)OCC)CCCC=C12	0	.	2	5	.	.	.	.
O=C(NCCc1c[nH]c2ccccc12)c1ccc2c(c1)OCO2	0	3	0	-2	-10	.	.	.
O=C(O)c1ccc2c(=O)n(-c3ccccc3)c(=S)[nH]c2c1	-2	-1	-3	-6	79*	-9	-12	.
O=C(COC(=O)/C=C/c1ccco1)Nc1ncc(Cl)cc1Cl	6	11	-7	-4	57*	56*	-9	-10
CCc1nnc(NS(=O)(=O)c2ccc(NC(=S)NC(=O)/C=C/c3ccccc3)cc2)s1	1	-1	21	27	3	.	.	.
SMILES	LMPTP inh	STEP inh	SUMO1-SIM PPI	FAS TE block	Scp1 inh	Scp-1 conf	Scp-1 MG ctr	Scp-1 Tm shift
CC1CCC(NC(=O)Cn2c(=O)oc3cc(S(=O)(=O)N4CCCC4)ccc32)CC1 (configuration not stated)	5	3	2	-18	63*	44*	-20	-26
Cc1noc(C)c1C(=O)Nc1nnc(-c2ccccc2)s1	-1	6	2	-7	67*	-24	-22	.
Cc1ccc(C(=O)Nc2ccc(S(=O)(=O)NC3=NCCCCC3)cc2)cc1S(=O)(=O)N1CCOCC1	-1	-1	5	-1	2	.	.	.
CC(=O)/C(C[N+]1(C)CCCCC1)=N\O	-1	-2	6	-8	105*	84*	-21	-6
CCCN(CCC)CCNC(=O)c1cc2c(=O)n(C)c3ccccc3c2n1C	2	1	5	-7	90*	-8	-8	.
Cc1ccc(S(=O)(=O)N2CCC(C(=O)Nc3ccc(S(=O)(=O)N4CCOCC4)cc3)CC2)cc1	1	-2	-2	14	-18	.	.	.
Cc1ccc(S(=O)(=O)N(CCCO)CC(O)CON=C2c3ccccc3-c3ccccc32)cc1 (configuration not stated)	4	3	6	27	61*	16	-10	.
CCN(CC)C(=O)COc1ccc2oc(-c3ccco3)cc(=O)c2c1	3	4	-13	-7	74*	49*	-4	-1
O=C(NNC(=O)c1ccc2ccccc2c1)c1ccc(Cl)c(Cl)c1	15	1	3	-5	64*	58*	-8	-23

High-throughput results deposited in PubChem by Sanford-Burnham Center for Chemical Genomics.
